Assay type in all cases: biochemical
One data set addresses CYP2E1 (Homo sapiens, UniProt P05181). Put plainly: index substrate turnover in pooled HLM, HPLC. The settings on record: for IC50: human, microsomes.
The next data set has as its target CYP2C9 (Homo sapiens, UniProt P11712). The data set can be described thus: index substrate turnover in pooled HLM, HPLC. The settings on record: microsomes.
For another data set, the target named is T1, UGT2B7 (Homo sapiens, UniProt P16662).
T1 sequence (P16662 24-529): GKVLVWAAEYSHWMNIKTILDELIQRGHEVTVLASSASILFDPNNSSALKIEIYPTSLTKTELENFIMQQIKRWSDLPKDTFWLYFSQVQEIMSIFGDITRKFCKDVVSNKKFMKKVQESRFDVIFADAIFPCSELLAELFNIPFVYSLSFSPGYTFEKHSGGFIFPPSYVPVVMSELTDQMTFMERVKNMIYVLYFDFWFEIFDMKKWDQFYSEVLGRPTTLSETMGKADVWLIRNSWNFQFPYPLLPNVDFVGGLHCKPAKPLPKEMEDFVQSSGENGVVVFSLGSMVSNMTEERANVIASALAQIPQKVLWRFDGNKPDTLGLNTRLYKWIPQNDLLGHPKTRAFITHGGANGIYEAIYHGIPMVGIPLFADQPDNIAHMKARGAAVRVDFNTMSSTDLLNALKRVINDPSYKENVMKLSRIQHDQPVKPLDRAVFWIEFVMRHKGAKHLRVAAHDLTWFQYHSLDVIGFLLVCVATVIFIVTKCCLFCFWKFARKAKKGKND
Put plainly: glucuronidation of index substrate in pooled HLM, HPLC-UV. The settings on record: without preincubation; pH 7.5, 10 mM UDPGA, alamethicin. An outline of the steps: (§1)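 Pooled HLMs (53 donors, 50–500 μg/ml) in 50 mm phosphate pH 7.5 with 5 mm MgCl2 and alamethicin […]. Test compound at 0–250 μm (seven levels) was dried, reconstituted in 1% methanol and not preincubated. Reactions started with UDPGA (10 mm final). Substrates: AZT (UGT2B7), oxazepam (UGT2B15). Acetonitrile stop (acidified for UGT2B7) with IS; HPLC-UV; duplicates; IC50 by nonlinear regression.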

A further data set deals with T2, UGT2B15 (Homo sapiens, UniProt P54855).
T2 sequence (P54855 24-530): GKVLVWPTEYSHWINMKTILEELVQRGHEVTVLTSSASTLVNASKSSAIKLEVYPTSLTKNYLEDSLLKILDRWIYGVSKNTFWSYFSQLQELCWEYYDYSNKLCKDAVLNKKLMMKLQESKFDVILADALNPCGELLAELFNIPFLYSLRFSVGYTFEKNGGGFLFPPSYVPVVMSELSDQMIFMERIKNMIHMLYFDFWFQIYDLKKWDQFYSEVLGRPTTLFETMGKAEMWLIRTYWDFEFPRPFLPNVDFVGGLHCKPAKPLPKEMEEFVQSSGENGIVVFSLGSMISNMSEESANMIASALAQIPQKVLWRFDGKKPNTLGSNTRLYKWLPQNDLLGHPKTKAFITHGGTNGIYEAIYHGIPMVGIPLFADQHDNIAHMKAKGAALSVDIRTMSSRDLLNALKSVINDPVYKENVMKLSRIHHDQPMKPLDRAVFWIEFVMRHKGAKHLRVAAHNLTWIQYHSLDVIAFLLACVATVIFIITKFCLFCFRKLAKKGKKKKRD
The data set is described as above. The settings on record: without preincubation; pH 7.5, 10 mM UDPGA, alamethicin. In short, it runs like this: as §1

A further data set concerns the target T3, CYP2B6 (Homo sapiens, UniProt P20813).
T3 sequence (P20813 1-491): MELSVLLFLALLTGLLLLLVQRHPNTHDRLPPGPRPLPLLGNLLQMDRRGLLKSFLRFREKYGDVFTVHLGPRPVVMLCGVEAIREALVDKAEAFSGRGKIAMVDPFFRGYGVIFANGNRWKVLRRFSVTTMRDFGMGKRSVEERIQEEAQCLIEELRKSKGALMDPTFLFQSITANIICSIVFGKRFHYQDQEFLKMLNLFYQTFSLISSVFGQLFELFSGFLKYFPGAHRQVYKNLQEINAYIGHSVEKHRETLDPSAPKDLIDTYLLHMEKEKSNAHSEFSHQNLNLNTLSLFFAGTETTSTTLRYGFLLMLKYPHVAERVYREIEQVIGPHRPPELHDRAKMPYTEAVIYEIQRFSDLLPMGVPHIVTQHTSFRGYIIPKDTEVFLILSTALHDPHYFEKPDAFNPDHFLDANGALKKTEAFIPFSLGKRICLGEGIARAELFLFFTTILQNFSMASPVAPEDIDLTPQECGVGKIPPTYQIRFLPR
The data set can be described thus: index substrate turnover in pooled HLM, HPLC. To be noted: microsomes. An outline of the steps: (§2)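 Pooled HLMs (53 donors) in 50 mm phosphate pH 7.5 with 5 mm MgCl2, 0.5 mm NADP and an isocitrate/isocitric dehydrogenase regenerating system. Test compound at 0–600 μm (eight levels) was dried, reconstituted in 1% methanol, with or without 20-min 37°C preincubation. Substrates: phenacetin (1A2), bupropion (2B6), taxol (2C8), dextromethorphan (2D6). Acetonitrile stop (acidified for 2B6) with IS; HPLC-UV/fluorescence; duplicates; hyperbolic nonlinear-regression IC50.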

The target in another data set is CYP2D6 (Homo sapiens, UniProt P10635). The data set can be described thus: index substrate turnover in pooled HLM, HPLC. The settings on record: microsomes. In short, it runs like this:
as §2

For a further data set, the target named is T4, UGT1A6 (Homo sapiens, UniProt P19224).
T4 sequence (P19224 27-532): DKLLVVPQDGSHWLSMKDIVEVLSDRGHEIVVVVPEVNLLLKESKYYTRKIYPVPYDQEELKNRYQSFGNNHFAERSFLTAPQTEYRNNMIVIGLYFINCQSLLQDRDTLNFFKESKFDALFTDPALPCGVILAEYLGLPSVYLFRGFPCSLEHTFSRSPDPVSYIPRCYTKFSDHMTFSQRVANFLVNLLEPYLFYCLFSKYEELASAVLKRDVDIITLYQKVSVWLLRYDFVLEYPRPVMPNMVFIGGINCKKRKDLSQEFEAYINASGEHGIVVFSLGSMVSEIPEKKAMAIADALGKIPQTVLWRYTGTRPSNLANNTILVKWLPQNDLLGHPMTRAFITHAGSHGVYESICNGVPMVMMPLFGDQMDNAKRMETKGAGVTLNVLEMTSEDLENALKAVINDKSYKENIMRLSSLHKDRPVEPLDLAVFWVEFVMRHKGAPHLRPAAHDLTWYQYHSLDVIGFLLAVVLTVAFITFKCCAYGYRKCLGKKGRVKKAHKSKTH
The data set can be described thus: glucuronidation of index substrate in pooled HLM, HPLC-UV. To be noted: without preincubation; pH 7.5, 10 mM UDPGA, alamethicin.

A further data set addresses T5, CYP2C8 (Homo sapiens, UniProt P10632).
T5 sequence (P10632 1-490): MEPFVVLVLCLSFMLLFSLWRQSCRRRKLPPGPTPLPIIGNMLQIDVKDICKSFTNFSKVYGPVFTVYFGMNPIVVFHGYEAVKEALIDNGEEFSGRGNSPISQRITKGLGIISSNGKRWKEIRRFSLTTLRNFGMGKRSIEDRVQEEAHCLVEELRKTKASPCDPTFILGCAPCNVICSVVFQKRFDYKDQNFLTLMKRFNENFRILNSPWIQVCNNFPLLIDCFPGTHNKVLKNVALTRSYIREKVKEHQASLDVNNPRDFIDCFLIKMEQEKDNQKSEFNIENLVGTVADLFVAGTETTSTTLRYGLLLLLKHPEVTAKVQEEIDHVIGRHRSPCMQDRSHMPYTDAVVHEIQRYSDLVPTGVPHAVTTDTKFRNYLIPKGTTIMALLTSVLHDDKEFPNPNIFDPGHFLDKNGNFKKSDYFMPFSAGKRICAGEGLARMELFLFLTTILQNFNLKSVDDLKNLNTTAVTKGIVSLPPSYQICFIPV
The data set can be described thus: index substrate turnover in pooled HLM, HPLC. The settings on record: microsomes. An outline of the steps: as §2

Another data set deals with CYP2C19 (Homo sapiens, UniProt P33261). The data set can be described thus: index substrate turnover in pooled HLM, HPLC. To be noted: microsomes.
Chain of CYP2C19 (P33261 whole entry): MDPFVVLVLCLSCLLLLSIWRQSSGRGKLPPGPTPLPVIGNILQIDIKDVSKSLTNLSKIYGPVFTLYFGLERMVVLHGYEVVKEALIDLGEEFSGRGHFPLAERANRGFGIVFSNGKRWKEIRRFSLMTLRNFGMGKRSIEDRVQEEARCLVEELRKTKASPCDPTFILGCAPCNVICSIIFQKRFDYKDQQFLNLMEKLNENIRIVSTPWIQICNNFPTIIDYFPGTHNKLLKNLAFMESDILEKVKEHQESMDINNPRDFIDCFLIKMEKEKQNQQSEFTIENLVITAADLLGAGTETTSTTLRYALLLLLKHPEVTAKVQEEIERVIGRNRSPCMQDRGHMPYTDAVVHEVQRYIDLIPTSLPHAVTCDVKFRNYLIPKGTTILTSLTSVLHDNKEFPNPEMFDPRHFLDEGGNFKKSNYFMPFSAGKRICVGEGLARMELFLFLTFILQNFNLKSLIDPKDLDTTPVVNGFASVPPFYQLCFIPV
The target of another data set is T6, CYP1A2 (Homo sapiens, UniProt P05177).
T6 sequence (P05177 2-516): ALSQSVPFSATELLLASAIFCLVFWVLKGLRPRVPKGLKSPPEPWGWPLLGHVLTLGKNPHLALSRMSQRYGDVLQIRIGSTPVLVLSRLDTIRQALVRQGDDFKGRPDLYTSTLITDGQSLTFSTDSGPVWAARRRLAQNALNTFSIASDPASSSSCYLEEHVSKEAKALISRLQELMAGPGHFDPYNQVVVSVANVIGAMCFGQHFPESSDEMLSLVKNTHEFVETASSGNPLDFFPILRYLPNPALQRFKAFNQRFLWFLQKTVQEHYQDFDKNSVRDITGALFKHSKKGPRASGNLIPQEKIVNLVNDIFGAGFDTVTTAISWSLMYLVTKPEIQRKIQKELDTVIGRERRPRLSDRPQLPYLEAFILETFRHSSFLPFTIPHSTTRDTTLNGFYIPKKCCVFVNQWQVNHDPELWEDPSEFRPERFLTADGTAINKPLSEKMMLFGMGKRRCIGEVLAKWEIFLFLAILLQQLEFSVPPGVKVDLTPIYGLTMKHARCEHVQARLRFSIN
Put plainly: index substrate turnover in pooled HLM, HPLC. The settings on record: microsomes. In short, it runs like this: as §2

Where [1] appears, read: without preincubation, 37 °C, solvent effect.

Usually IC50 stands for the concentration that gives 50% inhibition. The low end stands for higher potency, the high end for lower potency.

Chain of CYP2E1 (P05181 whole entry): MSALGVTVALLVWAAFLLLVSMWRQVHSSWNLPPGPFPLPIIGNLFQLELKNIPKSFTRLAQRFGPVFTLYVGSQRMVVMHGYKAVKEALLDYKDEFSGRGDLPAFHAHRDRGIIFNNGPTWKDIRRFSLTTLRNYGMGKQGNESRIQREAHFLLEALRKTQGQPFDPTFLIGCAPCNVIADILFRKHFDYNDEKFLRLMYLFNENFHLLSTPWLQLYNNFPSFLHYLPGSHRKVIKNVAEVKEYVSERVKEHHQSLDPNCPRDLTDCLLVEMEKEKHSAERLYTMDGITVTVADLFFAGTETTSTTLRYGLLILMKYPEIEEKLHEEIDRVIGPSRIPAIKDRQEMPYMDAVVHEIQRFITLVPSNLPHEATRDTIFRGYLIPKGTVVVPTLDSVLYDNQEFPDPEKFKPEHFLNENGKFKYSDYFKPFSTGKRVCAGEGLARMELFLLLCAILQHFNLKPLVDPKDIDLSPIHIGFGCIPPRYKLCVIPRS
Chain of CYP2D6 (P10635 whole entry): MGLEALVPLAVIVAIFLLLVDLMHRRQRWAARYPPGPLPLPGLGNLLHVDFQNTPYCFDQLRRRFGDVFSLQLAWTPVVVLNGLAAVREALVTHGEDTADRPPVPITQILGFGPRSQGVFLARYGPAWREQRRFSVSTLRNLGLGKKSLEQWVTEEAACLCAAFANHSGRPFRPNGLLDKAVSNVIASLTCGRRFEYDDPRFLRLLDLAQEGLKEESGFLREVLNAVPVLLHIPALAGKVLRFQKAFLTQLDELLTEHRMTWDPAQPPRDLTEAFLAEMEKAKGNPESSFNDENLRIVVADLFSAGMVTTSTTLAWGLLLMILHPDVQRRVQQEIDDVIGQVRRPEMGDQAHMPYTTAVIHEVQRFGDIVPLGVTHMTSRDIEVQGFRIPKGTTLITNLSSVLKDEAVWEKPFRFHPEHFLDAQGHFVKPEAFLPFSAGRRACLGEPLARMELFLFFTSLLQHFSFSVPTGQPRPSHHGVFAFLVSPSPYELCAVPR
Chain of CYP2C9 (P11712 whole entry): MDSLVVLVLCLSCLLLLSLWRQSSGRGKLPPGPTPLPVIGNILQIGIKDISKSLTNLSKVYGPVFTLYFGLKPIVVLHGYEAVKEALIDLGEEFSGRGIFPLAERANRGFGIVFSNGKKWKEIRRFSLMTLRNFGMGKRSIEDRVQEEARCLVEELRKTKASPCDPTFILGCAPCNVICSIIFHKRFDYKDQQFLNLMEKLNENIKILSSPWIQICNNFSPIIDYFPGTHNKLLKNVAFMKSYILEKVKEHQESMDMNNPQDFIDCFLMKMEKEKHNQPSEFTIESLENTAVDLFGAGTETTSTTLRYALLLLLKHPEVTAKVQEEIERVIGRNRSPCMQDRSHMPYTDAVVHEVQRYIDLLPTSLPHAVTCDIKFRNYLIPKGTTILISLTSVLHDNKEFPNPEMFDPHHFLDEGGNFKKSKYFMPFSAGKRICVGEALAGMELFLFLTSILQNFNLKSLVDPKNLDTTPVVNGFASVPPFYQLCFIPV

Take `CO` [methanol]: at CYP2E1 (setting [1]), the “MEOH / W/O (%)” value is 0.63 % (v/v).

For `O=c1cc(-c2ccc(O)c(O)c2)oc2cc(O)cc(O)c12` [luteolin], the IC50 against CYP2C9 is 28.9 µM; at UGT2B7 it was more than 250 µM; on UGT2B15 it was more than 250 µM; against CYP2E1 it was 89.3 µM; on CYP2B6, 103 µM; against CYP2D6, 153 µM. Also, the IC50 at UGT1A6 is more than 250 µM; on CYP2C8, 2.5 µM; on CYP2C19 it was 47.9 µM; against CYP1A2, 3.5 µM.

Take `C[S+](C)[O-]` [DMSO]: on CYP2E1 (setting [1]), the “DMSO / W/O (%)” value was 0.06 % (v/v).

Take `O=c1c(O)c(-c2ccc(O)c(O)c2)oc2cc(O)cc(O)c12` [quercetin]: the IC50 against UGT2B15 was more than 250 µM; on CYP2E1, 66.2 µM; at CYP2B6, 89.2 µM; at CYP2D6, 234 µM; against CYP2C8, 2.4 µM; at CYP2C19, 140 µM. The compound further registered an IC50 against CYP1A2 of 5.2 µM.
